# Results as given in ChEMBL document CHEMBL1134769, “Potent and selective nonpeptide inhibitors of caspases 3 and 7” (J Med Chem, 2001).
# pIC50, pKi: −log10 of the molar value.
# Assays:
# Jurkat (Homo sapiens) [1] = assay: In vitro inhibition of Jurkat cell apoptosis at 10 uM of compound
# Caspase-1 = biological target: T1, Caspase-1 (Homo sapiens, UniProt P29466); assay: Inhibitory activity against caspase-1; settings: read-out: Ki app
# T1 sequence (P29466 whole entry): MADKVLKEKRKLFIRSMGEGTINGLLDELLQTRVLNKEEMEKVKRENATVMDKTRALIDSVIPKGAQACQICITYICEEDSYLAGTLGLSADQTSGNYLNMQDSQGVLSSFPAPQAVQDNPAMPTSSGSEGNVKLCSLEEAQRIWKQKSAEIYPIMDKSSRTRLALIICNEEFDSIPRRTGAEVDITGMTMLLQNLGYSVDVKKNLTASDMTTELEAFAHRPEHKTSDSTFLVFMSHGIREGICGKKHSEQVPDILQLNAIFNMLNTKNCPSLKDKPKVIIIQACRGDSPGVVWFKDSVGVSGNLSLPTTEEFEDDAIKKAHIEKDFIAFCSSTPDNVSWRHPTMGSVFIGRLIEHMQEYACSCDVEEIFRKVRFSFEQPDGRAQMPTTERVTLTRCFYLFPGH
# Method in brief: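 Recombinant full-length human caspase 1, ~10 units/assay, in 25 mM K+HEPES pH 7.5 with 10% sucrose, 0.1% CHAPS and 5 mM β-mercaptoethanol. Substrate 10 μM Ac-YVAD-AMC. AMC read at 360/460 nm, 30 °C, with 5% final DMSO. Single-dose screen (typically 5–50 μM), followed by IC50 curves for active compounds.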
# Jurkat (Homo sapiens) [2] = assay: In vitro inhibition of Jurkat cell apoptosis at 50 uM of compound
# Caspase-9 = biological target: T2, Caspase-9 (Homo sapiens, UniProt P55211); assay: Inhibitory activity against Caspase-9; settings: read-out: Ki app
# T2 sequence (P55211 whole entry): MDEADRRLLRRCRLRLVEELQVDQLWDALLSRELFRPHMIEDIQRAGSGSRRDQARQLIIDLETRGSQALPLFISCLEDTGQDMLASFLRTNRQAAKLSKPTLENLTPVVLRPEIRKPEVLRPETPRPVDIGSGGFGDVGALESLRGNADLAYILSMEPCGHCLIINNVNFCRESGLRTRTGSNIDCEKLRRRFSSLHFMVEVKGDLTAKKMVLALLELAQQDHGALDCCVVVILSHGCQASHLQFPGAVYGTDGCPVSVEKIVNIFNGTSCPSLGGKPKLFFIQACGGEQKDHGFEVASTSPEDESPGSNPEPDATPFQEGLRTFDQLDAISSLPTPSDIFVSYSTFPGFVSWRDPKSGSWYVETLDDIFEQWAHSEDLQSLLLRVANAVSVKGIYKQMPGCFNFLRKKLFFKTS
# Caspase-3 = biological target: T3, Caspase-3 (Homo sapiens, UniProt P42574); assay: Inhibition of recombinant human caspase-3
# T3 sequence (P42574 whole entry): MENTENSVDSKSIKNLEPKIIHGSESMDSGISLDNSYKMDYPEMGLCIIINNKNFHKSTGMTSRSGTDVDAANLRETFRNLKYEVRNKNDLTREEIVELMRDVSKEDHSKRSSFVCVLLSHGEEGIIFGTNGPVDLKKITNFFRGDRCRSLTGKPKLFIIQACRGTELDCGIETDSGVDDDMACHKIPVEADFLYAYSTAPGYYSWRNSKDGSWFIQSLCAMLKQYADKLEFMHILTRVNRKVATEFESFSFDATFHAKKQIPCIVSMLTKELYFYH
# Caspase-4 = biological target: T4, Caspase-4 (Homo sapiens, UniProt P49662); assay: Inhibitory activity against caspase-4; settings: read-out: Ki app
# T4 sequence (P49662 whole entry): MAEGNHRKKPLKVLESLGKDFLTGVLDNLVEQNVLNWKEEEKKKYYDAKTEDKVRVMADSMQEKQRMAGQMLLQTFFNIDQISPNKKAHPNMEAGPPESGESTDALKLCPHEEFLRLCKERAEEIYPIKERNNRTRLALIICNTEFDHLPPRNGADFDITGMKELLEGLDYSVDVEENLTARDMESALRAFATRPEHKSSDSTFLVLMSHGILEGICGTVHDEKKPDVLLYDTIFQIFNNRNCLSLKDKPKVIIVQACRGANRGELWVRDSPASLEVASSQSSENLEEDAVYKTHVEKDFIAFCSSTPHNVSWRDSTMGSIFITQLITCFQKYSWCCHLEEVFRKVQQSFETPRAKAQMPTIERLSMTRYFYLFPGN
# Method in brief: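 Recombinant full-length human caspase 4, ~10 units/assay, in potassium acetate pH 5.8 with 1 mM EDTA, 10% sucrose, 0.1% CHAPS and 5 mM β-mercaptoethanol. Substrate 100 μM Ac-LEED-AMC. Read at 360/460 nm, 30 °C, 5% final DMSO. Single-dose screen (typically 5–50 μM), then IC50 curves for actives.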
# Caspase-6 = biological target: T5, Caspase-6 (Homo sapiens, UniProt P55212); assay: Inhibitory activity against Caspase-6; settings: read-out: Ki app
# T5 sequence (P55212 whole entry): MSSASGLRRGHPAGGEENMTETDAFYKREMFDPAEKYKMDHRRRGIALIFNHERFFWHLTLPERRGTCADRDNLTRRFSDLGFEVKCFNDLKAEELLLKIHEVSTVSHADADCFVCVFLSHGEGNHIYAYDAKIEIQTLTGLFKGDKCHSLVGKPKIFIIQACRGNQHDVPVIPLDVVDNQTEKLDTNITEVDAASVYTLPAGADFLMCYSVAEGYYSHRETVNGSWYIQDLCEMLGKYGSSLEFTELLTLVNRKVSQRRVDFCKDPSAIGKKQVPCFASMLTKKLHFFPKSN
# Method in brief: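 Recombinant full-length human caspase 6 (~10 units/assay) in 50 mM Tris-HCl pH 7.4 with 0.1% CHAPS, 1.5 mM MgCl2, 1 mM EDTA and 5 mM β-mercaptoethanol. Substrate 10 μM Ac-DEVD-AMC. AMC monitored at 360/460 nm, 30 °C, final DMSO 5%. Single-dose screen (typically 5–50 μM), then IC50 determination.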
# C20/A4 = assay: In vitro inhibition of Chondrocyte cell line C20/A4 apoptosis at 25 uM of compound; format: functional, Homo sapiens
# Method in brief: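 Immortalized human chondrocyte line C20/A4 seeded at 20 000 cells/well overnight, then exposed 24 h to 4 μg/mL camptothecin with or without compound. Floating and adherent cells combined and lysed 30 min at 4 °C, then clarified at 14000g. Mono- and oligonucleosome DNA fragments measured by cell death ELISA; result expressed as % inhibition of apoptosis.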
SMILES,pKi (Caspase-1),pKi (Caspase-9),pIC50 (Caspase-3),pKi (Caspase-4),pKi (Caspase-6),Inhibition (Jurkat (Homo sapiens) [1]),Inhibition (Jurkat (Homo sapiens) [2]),Inhibition (C20/A4)
COC[C@@H]1CCCN1S(=O)(=O)c1ccc2c(c1)C(=O)C(=O)N2,< 4.60,5.96,6.92,< 4.60,< 4.60,22%,54%,
O=C1C(=O)N(Cc2ccccc2)c2ccc(S(=O)(=O)N3CCC[C@H]3COc3ccccc3)cc21,< 5.30,6.92,8.60,< 5.30,< 5.30,27%,47%,84%

# Now from value to compound, other results behind:
pKi (Caspase-1),pKi (Caspase-9),pIC50 (Caspase-3),pKi (Caspase-4),pKi (Caspase-6),SMILES,Inhibition (Jurkat (Homo sapiens) [1]),Inhibition (Jurkat (Homo sapiens) [2]),Inhibition (C20/A4)
< 4.30,< 4.30,5.26,< 4.30,4.24,CN(CC1CCCN1S(=O)(=O)c1ccc2c(c1)C(=O)C(=O)N2)c1ccccc1 (stereo unspecified),,,
4.68,6.07,7.51,4.52,5.12,O=C1Nc2ccc(S(=O)(=O)N3CCC[C@H]3CNc3ccccc3)cc2C1=O,8%,61%,96%
4.77,5.92,7.36,4.48,4.54,O=C1Nc2ccc(S(=O)(=O)N3CCC[C@H]3COc3ccccc3)cc2C1=O,51%,82%,83%
